The source of these data is PubChem BioAssay AID1943 (The Scripps Research Institute Molecular Screening Center, 2009).

Hit rate of the full screen: of about 1,600 compounds, about 500 (31%) were called active. These entries were drawn from the full list. Values without a mark were called inactive.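 How the source made its calls: active means inhibition above the mean of all tested compounds plus 3 SD, cutoff set per campaign (cut at about 36% in these data); inactive means the rest.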

For the assay, the system named is Hepatitis C virus NS3 helicase. Nature of the assay: blockers of HCV NS3 DNA unwinding – biochemical, Cy5 molecular beacon fluorescence, triplicate, confirmation (AID 1943). As to conditions: at 10.9 µM, stronger effect = higher value. An outline of the steps:
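Assay system: HCV NS3 helicase fragment enzyme; also added: Quenchable beacon DNA duplex and ATP; schedule: compound added before ATP, reads at 0 and 60 min, 25 °C; measured by: Cy5 fluorescence quenching by beacon hairpin; control set: DMSO and thioflavine S wells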
Usually inhibition stands for the relative decrease from the control value, in per cent. Take `Fc1ccc(-c2ccc(-c3nn4c(-c5ccco5)nnc4s3)o2)cc1`: the inhibition is 12%.

Take `CCN(CC)CCOc1ccc2c(c1)C(=NNC(=O)c1ccccn1)c1cc(OCCN(CC)CC)ccc1-2`: the inhibition was 37.9% (active).

Turning to `Cc1ccccc1Nc1nnc(SCC(=O)c2cc3ccccc3o2)s1`, the inhibition was -10.8%.

`N#C/C=C(/c1ccc(F)cc1)N1CCOCC1`: the inhibition is -4.32%.

For the compound `O=C(c1cccc(-n2cccc2)c1)N1CCN(S(=O)(=O)c2ccc(F)cc2)CC1`, the inhibition is -4.73%.

In the case of `COc1ccc(/C=C2\SC(=S)N(CCC(=O)Nc3cccc(C(=O)O)c3)C2=O)cc1OC`, the inhibition is 52.9% (active).

Consider `Cc1[nH]n(C(N)=S)c(=O)c1N=Nc1ccc(Cl)cc1Cl`, for which the inhibition is 10.9%.

Regarding `O=c1[nH]c(/C=C\c2cccc(C(F)(F)F)c2)nc(O)c1[N+](=O)[O-]`, the inhibition is -7.2%.

Take `CS/C(=C\C(=O)c1ccco1)Nc1ccccc1Cl`: the inhibition is -6.86%.

Regarding `CSc1c(SCc2ccccc2)cnn(Cc2ccccc2)c1=O`, the inhibition is -8.85%.

Regarding `Cc1nn2c(c1-c1ccccc1)N=C(c1ccco1)CC2c1ccccc1` (centres undefined), the inhibition is -12.4%.

In the case of `COc1cc(C2C(C(=O)c3ccco3)=C(O)C(=O)N2c2cc(C)on2)ccc1OCc1ccccc1` (centres undefined), the inhibition is 110% (active).

As to `Cc1ccc(S(=O)(=O)NCCC(c2ccccc2)c2ccccc2)cc1C(=O)O`, the inhibition is 55.2% (active).

Take `CCOC(=O)c1ccccc1N1C(=O)C2Sc3[nH]c(=O)sc3C(/C=C/c3ccccc3)C2C1=O` (centres undefined): the inhibition is 44.1% (active).

Regarding `O=C(CCl)NNc1cccc(Cl)n1`, the inhibition was -2.17%.

Consider `COc1cc(C2CC(=O)N3CN(Cc4ccccc4)CSC3=C2C#N)ccc1OCc1ccccc1` (centres undefined), for which the inhibition is 25%.

Consider `CC(=O)C1=C(O)C(=O)N(c2ccc(Br)cc2)C1c1ccc([N+](=O)[O-])cc1` (centres undefined), for which the inhibition was 46.5% (active).

Consider `COc1cccc(C(=O)CC(=O)C(=O)Nc2ccc([N+](=O)[O-])cc2C)c1`, for which the inhibition is 16.8%.

Turning to `COc1ccc(C)cc1-n1nnnc1SCC(=O)c1cc(C)n(Cc2ccco2)c1C`, the inhibition was 6.51%.

On to `CC(=O)Nc1ccc(Nc2c3ccccc3nc3ccccc23)cc1`, for which the inhibition is 2.42%.

On to `Cc1ccc(C)c(-n2c(SCC(=O)O)nc3sc4c(c3c2=O)CCCC4)c1`, for which the inhibition is 22.2%.

With `O=C1C=CC(=O)N1c1ccc(N2CCCCC2)cc1`, the inhibition was -18.6%.

Regarding `COC(=O)COc1ccc2c(c1C)O/C(=C\c1ccco1)C2=O`, the inhibition is -7.55%.

In the case of `CCC1C/C(=C/c2cccs2)C(=O)/C(=C/c2cccs2)C1` (centres undefined), the inhibition is -12.8%.

`Cc1ccc(C2Nc3cccc4cccc(c34)N2)cc1`: the inhibition is -28.1%.

`O=C1NN(c2ccccc2)C(=O)/C1=C/c1ccc(-c2cccc(C(=O)O)c2)o1`: the inhibition was 54.1% (active).

For `COc1ccccc1C1/C(=C(/O)c2ccc(OC(C)C)cc2)C(=O)C(=O)N1c1cc(C)on1` (centres undefined), the inhibition was -6.81%.

As for `O=C(N/N=C/c1ccc([N+](=O)[O-])o1)c1cn(-c2ccccc2)nc1-c1ccc(F)cc1`, the inhibition was -4.3%.

In the case of `Cc1ccc(C(CC(=O)O)Nc2nc(N3CCCCC3)nc(N3CCCCC3)n2)cc1` (centres undefined), the inhibition was 79% (active).

For the compound `CC(C)c1ccc(C2C(C(=O)c3ccco3)=C(O)C(=O)N2CC2CCCO2)cc1` (centres undefined), the inhibition was -11.7%.

On to `NS(=O)(=O)c1ccc(-c2ccc(/C=C3\SC(=O)NC3=O)o2)cc1`, for which the inhibition was -18.5%.

`CCOC(=O)c1nnn(-c2nc(OC)nc(N(C)C)n2)c1-c1ccccc1`: the inhibition is -9.79%.

Consider `O=c1nc2s/c(=C\c3ccco3)c(=O)n2nc1Cc1ccccc1`, for which the inhibition is -17.8%.

Take `c1ccc(CSc2nnc(-c3ccco3)c(-c3ccco3)n2)cc1`: the inhibition is 67% (active).

As for `S=C(NCCc1ccccc1)N1CCCCC1`, the inhibition is -9.72%.

With `CCSc1nsc(NC(=O)Nc2cccc(C(C)=O)c2)n1`, the inhibition is -4.64%.

As to `COCCNC(=O)Nc1ccc2nc(-c3ccco3)c(-c3ccco3)nc2c1`, the inhibition was 43.5% (active).

In the case of `CNS(=O)(=O)c1cccc(C(=O)NC2CCCc3ccccc32)c1` (centres undefined), the inhibition was -10.8%.

For the compound `CC1=NN(c2ccc(Cl)c(C(=O)O)c2)C(=O)/C1=C/c1ccc(-c2ccccc2[N+](=O)[O-])o1`, the inhibition is 73.3% (active).

In the case of `O=C1N/C(=C/c2cccn2-c2ccccc2)C(=O)N1c1cccc(Cl)c1`, the inhibition is 6.32%.

Consider `Cc1ccc(OCC(=O)c2cc(C)n(Cc3ccco3)c2C)c([N+](=O)[O-])n1`, for which the inhibition was -9.23%.

For `CC(=O)Oc1cccc(N2C(=O)CC(Nc3ccc(N4CCOCC4)cc3)C2=O)c1` (centres undefined), the inhibition was -24.2%.

In the case of `CCOc1ccc(C2C3=C(CCCC3=O)N(CC(=O)O)C3=C2C(=O)CCC3)cc1`, the inhibition was -13.6%.

As for `Cc1cc(O)c(C(=O)/C=C/c2c(F)c(F)c(F)c(F)c2F)c(=O)o1`, the inhibition is 69.6% (active).

With `CCOC(=O)c1c(-c2ccccc2)oc2cc(Br)c(O)c(C=O)c12`, the inhibition was 36.3% (active).

Turning to `COc1ccc(/C=C(\NC(=O)c2ccc(OCC(C)C)cc2)C(=O)OCc2ccco2)cc1`, the inhibition is 11.2%.

Turning to `Cc1ccc(-c2nn(-c3ccccc3)cc2/C=C2\SC(=S)N(CCCCCC(=O)O)C2=O)o1`, the inhibition is 84.6% (active).

As to `Cc1cccc(NC(=O)c2sc3nc4c(c(-c5ccco5)c3c2N)CCC4)c1`, the inhibition was -20.1%.

As to `Cc1ccc(S(=O)(=O)N/N=C\c2cc3c(cc2[N+](=O)[O-])OCO3)cc1`, the inhibition was -12%.
